Assay results from different studies.
Each line is one published result; the experiments were not run side by side.
Target: Serine/threonine-protein kinase PAK 3 (PAK3, Homo sapiens, UniProt O75914)

`Cc1nc(C2CCN(C(=O)c3ccc(OC(F)(F)F)cc3N)CC2)c2ncc(N3CCN(C)CC3)cc2n1` gave a remaining binding of 100% (cell-free assay, competition with immobilised ligand; 1 µM).
`CCCS(=O)(=O)Nc1ccc(F)c(C(=O)c2c[nH]c3ncc(-c4ccc(Cl)cc4)cc23)c1F` gave an inhibition of less than 20% (enzyme activity, inhibitor; 1 µM).
`COc1cc2ncnc(Nc3ccc(Oc4ccccc4)cc3C)c2cc1OC` gave an inhibition of 3% (enzyme activity, inhibitor; 1 µM).
The remaining signal of `COc1cc2c(Nc3ccc(Br)cc3F)ncnc2cc1OCC1CCN(C)CC1` is reported as 103% (cell-free assay; 0.5 µM).
`Cn1cc(Cl)c2c(Oc3c(F)cc(Nc4cc(Cl)nc(N)n4)cc3F)ccnc21` has a remaining binding of 100% (cell-free assay, competition with immobilised ligand; 0.1 µM).
`Cc1ccc(C(=O)NCc2ccsc2)cc1C#Cc1cn(C(C)C)c2ncnc(N)c12` has an activity vs control of 78% (enzyme activity, inhibitor; 1 µM).
The remaining activity of `Cc1ccc(C(=O)Nc2ccc(CN3CCN(C)CC3)c(C(F)(F)F)c2)cc1C#Cc1cnc2cccnn12` is reported as 3.6% (enzyme activity, inhibitor; 23.5 nM).
With `O=C(Nc1cccnn1)N1CC(C/C=C/c2cncc(Oc3ccc(C(F)(F)F)cn3)n2)C1` the remaining binding was 100% (cell-free assay, competition with immobilised ligand; 1 µM).
`CNC(=O)c1cc(Oc2ccc(NC(=O)Nc3ccc(Cl)c(C(F)(F)F)c3)cc2)ccn1` has an inhibition of 74% (enzyme activity, inhibitor; 10 µM).
The remaining binding of `CCCOc1ccc([C@H]2[C@H](C(=O)O)[C@@H](c3ccc4c(c3)OCO4)CN2CC(=O)Nc2c(CC)cccc2CC)cc1` is reported as 100% (cell-free assay, competition with immobilised ligand; 1 µM).
`N[C@H]1CCN(c2nccc(-c3cnn4ncccc34)n2)C1` gave a remaining binding of 100% (binding; 1 µM).
The remaining binding of `CNC(=O)Nc1ccc2c(c1)CC[C@@]21OC(=O)N(CC(=O)N(Cc2ccc(F)cc2)[C@@H](C)C(F)(F)F)C1=O` is reported as 91% (cell-free assay, competition with immobilised ligand; 1 µM).
With `C[S+]([O-])c1ccc(-c2nc(-c3ccncc3)c(-c3ccc(F)cc3)[nH]2)cc1` (stereo not shown) the remaining signal was 102% (cell-free assay; 0.5 µM).
With `COc1cc(Cl)c(C(=O)N[C@@H](CN[C@H]2CC[C@@H](N)CC2)Cc2ccc(C#N)cc2)cc1-c1ccc(CN[C@H](C)c2ccc(C)cc2)o1` the remaining activity was 101% (enzyme activity, inhibitor; 1 µM).
The remaining signal of `Clc1ccc(Nc2nnc(Cc3ccncc3)c3ccccc23)cc1` is reported as 107% (cell-free assay; 0.5 µM).
The remaining binding of `CC(C)CC(=O)N1CCc2nc(-c3ccc(Br)cc3)nc(N(C)Cc3ccccc3)c2C1` is reported as 100% (cell-free assay, competition with immobilised ligand; 0.1 µM).
`O=C(Nc1cnn(-c2csc(C(=O)NC3COC3)c2)c1)Nc1ccccc1Cl` gave a remaining activity of 97.4% (enzyme activity, inhibitor; 5 µM).
`Cc1ccc(Nc2nccc(N(C)c3ccc4c(C)n(C)nc4c3)n2)cc1S(N)(=O)=O` has an inhibition of 61% (enzyme activity, inhibitor; 10 µM).
With `O=C1Nc2ccc(Cl)cc2C1=Cc1cc(Cl)c(O)c(Cl)c1` the remaining signal was 94.3% (cell-free assay; 0.5 µM).
